Results from different studies.
Each line is one published result; the experiments were not run side by side.
Target: Platelet-derived growth factor receptor alpha (PDGFRA, Homo sapiens, UniProt P16234)

COc1ccc2c(c1)O[C@@H](c1ccc(OC)c(OC)c1)C[C@H]2NC(=O)C1(c2ccc3c(c2)OC(F)(F)O3)CC1
remaining binding (cell-free assay; competition with immobilised ligand; 1 µM): 78%

Cc1cnc(Nc2ccc(C(=O)N3CCC(N4CCCC4)CC3)cc2)nc1-c1cc2ccccc2s1
remaining binding (binding; competition with immobilised ligand; 1 µM): 14%

CS(=O)(=O)c1cc(C2(NC(=O)c3cncc4c3cnn4-c3ccc(F)cc3)CC2)ccn1
remaining binding (cell-free assay; competition with immobilised ligand; 1 µM): 90%

CNC(=O)[C@@H]1CC[C@@H](n2c(-c3ccc4cnccc4c3)nc3ccc(C(=O)NCc4cccc(C(N)=O)c4)cc32)C1
remaining binding (binding; competition with immobilised ligand; 1 µM): 100%

N[C@H]1CCN(c2nccc(-c3cnn4ncccc34)n2)C1
remaining binding (binding; 1 µM): 90%

CC(C)(C)c1ccc(-c2nc(CBr)nn2-c2cccc(O)c2)cc1
remaining binding (cell-free assay; competition with immobilised ligand; 10 µM): 83%

c1cncc(-c2cccc(Nc3nccc(NC4CCCCC4)n3)c2)c1
remaining binding (binding; competition with immobilised ligand; 10 µM): 11%

O=C(c1ccc(Nc2ncc(Cl)c(-c3cc4ccccc4s3)n2)cc1)N1CCC(N2CCCC2)CC1
remaining binding (binding; competition with immobilised ligand; 1 µM): 35%

C=CC(=O)N1CCC(C(=O)NCC(=O)N2CCN(c3nc(-c4cnc(N)nc4C(F)F)nc(N4CCOCC4)n3)CC2)CC1
remaining binding (binding; competition with immobilised ligand; 1 µM): 91%

Cc1cnn2ncc(-c3ccnc(N(C)C)n3)c2c1
remaining binding (binding; 1 µM): 97%

COc1ncc2cc3ccccc3nc2c1C#N
remaining binding (cell-free assay; competition with immobilised ligand; 5 µM): 83%

O=C(c1ccc(Nc2nccc(-c3cc4ccccc4s3)n2)cc1)N1CCC(N2CCCC2)CC1
remaining binding (binding; competition with immobilised ligand; 1 µM): 52%

CNCc1ccccc1-c1csc([C@H](C)Nc2nc(C)nc3cc(OC)c(OC)cc23)c1
remaining binding (cell-free assay; competition with immobilised ligand; 1 µM): 92%

COc1ccnn2ncc(-c3ccnc(N(C)C)n3)c12
remaining binding (binding; 1 µM): 74%

C[C@@H]1CN(c2ccc3ncc(-c4ccc5[nH]nc(C6CC6)c5c4)n3n2)C[C@H](C)O1
remaining binding (binding; competition with immobilised ligand; 50 nM): 81%

F[C@@H]1CCN(c2nccc(-c3cnn4ncccc34)n2)C1
remaining binding (binding; 1 µM): 100%

COc1cc(-c2cn(C3CCc4ccccc4N(CC(F)(F)F)C3=O)nn2)ccc1-n1ccc(C)n1 (stereo not shown)
remaining binding (cell-free assay; competition with immobilised ligand; 1 µM): 88%

O=C(Nc1c[nH]nc1C(=O)NC1CCNCC1)c1cc(F)cc(F)c1
remaining binding (binding; competition with immobilised ligand; 1 µM): 83%

COc1cnc(Nc2cccc(S(N)(=O)=O)c2)nc1N1CCN(c2ccccc2)CC1
remaining binding (binding; competition with immobilised ligand; 1 µM): 85%

CCS(=O)(=O)c1cc2cc(C[C@@](O)(CC(C)(C)c3ccc(F)cc3C(N)=O)C(F)(F)F)[nH]c2cn1
remaining binding (cell-free assay; competition with immobilised ligand; 1 µM): 99%

C[C@@H](c1ccc(-n2cnc3c(N)ncnc32)cc1)N1CCc2nn(C)c(Cc3ccccc3)c2C1=O
remaining binding (binding; competition with immobilised ligand; 0.1 µM): 20%

CSc1cccnc1N1CCN(Cc2nc3ccccc3[nH]2)CC1
remaining binding (cell-free assay; competition with immobilised ligand; 1 µM): 89%

C[C@H]1CCN(c2nccc(-c3cnn4ncccc34)n2)C1
remaining binding (binding; 1 µM): 83%

COc1ccc2c(O[C@@H]3C[C@H]4C(=O)N[C@]5(C(=O)O)CC5/C=C\CCCCC[C@H](NC(=O)OC5CCCC5)C(=O)N4C3)cc(-c3csc(NC(=O)C(C)C)n3)nc2c1C (stereo partly shown)
remaining binding (cell-free assay; competition with immobilised ligand; 1 µM): 84%

CN(c1nccc(-c2cnn3ncccc23)n1)C1CC1
remaining binding (binding; 1 µM): 100%
